{"source": "ChEMBL document CHEMBL5143675", "about": "“Attenuating the Streptococcus pneumoniae Competence Regulon Using Urea-Bridged Cyclic Dominant-Negative Competence-Stimulating Peptide Analogs” (J Med Chem, 2022)", "key": {"[1]": {"assay": "Toxicity in Streptococcus pneumoniae D39 infected CD-1 mouse model assessed as mortality at 4 mg/kg,iv measured after 120 hrs post infection", "format": "organism-based", "conditions": "in vivo", "outline": "(§1)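 Seven-week-old CD-1 mice, male and female, n=15 per cohort, isoflurane-anaesthetized, infected intranasally with D39 (4.5×10^6 CFU) or TIGR4 (1.07×10^6 CFU). Treated retro-orbitally i.v. with 4 mg/kg or PBS vehicle at 2 and 24 hpi; mortality monitored for 120 hpi.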"}, "[2]": {"system": "Streptococcus pneumoniae", "assay": "Antagonist activity against CSP1-mediated pneumolysin release in Streptococcus pneumoniae D39 assessed as inhibition of autolytic release of pneumolysin at 46 to 368 nM in presence of CSP1 by Western blot analysis", "conditions": "filed as antagonist, dose 46-368 nM"}, "[3]": {"assay": "Toxicity in CD-1 mouse assessed as appearance of lesions in heart at 4 mg/kg, ip administered daily for 6 days by H and E staining based assay", "format": "organism-based", "conditions": "in vivo, 144 h, time 6 day"}, "[4]": {"assay": "Toxicity in CD-1 mouse assessed as appearance of lesions in spleen at 4 mg/kg, ip administered daily for 6 days by H and E staining based assay", "format": "organism-based", "conditions": "in vivo, 144 h, time 6 day"}, "[5]": {"system": "Streptococcus pneumoniae", "assay": "Antibacterial activity against erythromycin-resistant Streptococcus pneumoniae D39 infected in CD-1 mouse assessed as reduction in bacterial burden in mouse lung at 4 mg/kg,iv measured after 48 hrs post infection", "format": "functional, organism-based", "outline": "(§2)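 Seven-week-old CD-1 mice, male and female, n=10 per cohort, inoculated intranasally with a 1:1 mix of D39-rplL-ErmR and TIGR4-rplL-KanR (2.5×10^6 CFU each). Treated retro-orbitally i.v. with 4 mg/kg or PBS vehicle at 2 and 24 hpi; euthanized at 48 hpi. Lung and spleen homogenates were plated on THY with erythromycin (250 ng/mL) for D39 or […] for TIGR4.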"}, "[6]": {"assay": "Toxicity in Streptococcus pneumoniae TIGR4 infected CD-1 mouse model assessed as mortality at 4 mg/kg,iv measured after 72 hrs post", "format": "organism-based", "conditions": "in vivo", "outline": "as §1"}, "[7]": {"assay": "Toxicity in CD-1 mouse assessed as appearance of lesions in lung at 4 mg/kg, ip administered daily for 6 days by H and E staining based assay", "format": "organism-based", "conditions": "in vivo, 144 h, time 6 day"}, "[8]": {"assay": "Toxicity in CD-1 mouse assessed as appearance of lesions in liver at 4 mg/kg, ip administered daily for 6 days by H and E staining based assay", "format": "organism-based", "conditions": "in vivo, 144 h, time 6 day"}, "[9]": {"assay": "Toxicity in CD-1 mouse assessed as appearance of lesions in kidney at 4 mg/kg, ip administered daily for 6 days by H and E staining based assay", "format": "organism-based", "conditions": "in vivo, 144 h, time 6 day"}, "[10]": {"assay": "Toxicity in CD-1 mouse assessed as increase in body weight at 4 mg/kg, ip administered daily for 6 days", "format": "organism-based", "conditions": "in vivo, 144 h, time 6 day"}, "[11]": {"system": "Erythrocyte", "assay": "Hemolytic activity against sheep RBC assessed as hemolysis using compound treated Streptococcus pneumoniae D39 cultured PLY supernatant at 46 to 368 nM incubated for 30 mins", "format": "toxicity, cell-based, Ovis aries", "conditions": "0.5 h, 0.368 µM, dose 46-368 nM", "outline": "(§3)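 Supernatants: centrifuged, 0.22 μm filtered, concentrated 50x, serially two-fold diluted, 10 mM DTT for 15 min at room temperature. Then mixed with 2% sheep RBC for 30 min at 37 °C; A541 of cleared supernatant read. HU = highest dilution giving 50% lysis. Triplicate.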"}, "[12]": {"system": "Erythrocyte", "assay": "Hemolytic activity against sheep RBC assessed as hemolysis using compound treated Streptococcus pneumoniae TIGR4 cultured PLY supernatant at 46 to 368 nM incubated for 30 mins", "format": "toxicity, cell-based, Ovis aries", "conditions": "0.5 h, 0.368 µM, dose 46-368 nM", "outline": "as §3"}, "[13]": {"system": "Streptococcus pneumoniae", "assay": "Antibacterial activity against erythromycin-resistant Streptococcus pneumoniae D39 infected in CD-1 mouse assessed as reduction in bacterial burden in mouse spleen at 4 mg/kg,iv measured after 48 hrs post infection", "format": "functional, organism-based", "outline": "as §2"}}, "note": "Activity calls are given as the source filed them. The calls are words filed in the database; no cut-off is given here. *1 amine or outer side, *2 acyl side, *3 side chain or, on linkers, in order; H or OH if unused. Where a SMILES comes first, the peptide text is derived from it. Bridges are numbered along the chain shown (N, C = ends). [ ]: non-standard residue; d: D form. Dab = NCC[C@H](N)C(=O)O; CO = O=C([*:1])[*:2]", "data": [{"compound": "CC[C@H](C)[C@H](NC(=O)[C@H](Cc1ccccc1)NC(=O)[C@@H]1CCNC(=O)NCC[C@H](NC(=O)[C@H](CO)NC(=O)[C@H](CC(C)C)NC(=O)[C@H](CCCNC(=N)N)NC(=O)[C@H](CCSC)NC(=O)[C@H](C)N)C(=O)N[C@@H](Cc2ccccc2)C(=O)N[C@@H](Cc2ccccc2)C(=O)N[C@@H](CCCNC(=N)N)C(=O)N1)C(=O)N[C@@H](CC(C)C)C(=O)N[C@@H](CCC(N)=O)C(=O)N[C@@H](CCCNC(=N)N)C(=O)N[C@@H](CCCCN)C(=O)N[C@@H](CCCCN)C(=O)O", "note": "(H-AMRLS[Dab]FFR[Dab]FILQRKK-OH; linker 6-10 via CO)", "values": [{"measurement": "Activity", "setting": "[1]", "value": "Non-Toxic"}, {"measurement": "Activity", "setting": "[2]", "value": "Active"}, {"measurement": "Activity", "setting": "[3]", "value": "Non-Toxic"}, {"measurement": "Activity", "setting": "[4]", "value": "Non-Toxic"}, {"measurement": "Activity", "setting": "[5]", "value": "Active"}, {"measurement": "mortality at 72 h", "setting": "[6]", "value": 50, "unit": "%"}, {"measurement": "Activity", "setting": "[7]", "value": "Non-Toxic"}, {"measurement": "Activity", "setting": "[8]", "value": "Non-Toxic"}, {"measurement": "Activity", "setting": "[9]", "value": "Non-Toxic"}, {"measurement": "Activity", "setting": "[10]", "value": "Non-Toxic"}, {"measurement": "Activity", "setting": "[11]", "value": "Non-Toxic"}, {"measurement": "Activity", "setting": "[12]", "value": "Toxic"}, {"measurement": "Activity", "setting": "[13]", "value": "Active"}]}]}
